Published values of several laboratories.
Each line is one published result; the experiments were not run side by side.
Target: Testis-specific serine/threonine-protein kinase 1 (TSSK1B, Homo sapiens, UniProt Q9BXA7)
Residues used in one study (Q9BXA7 1-367): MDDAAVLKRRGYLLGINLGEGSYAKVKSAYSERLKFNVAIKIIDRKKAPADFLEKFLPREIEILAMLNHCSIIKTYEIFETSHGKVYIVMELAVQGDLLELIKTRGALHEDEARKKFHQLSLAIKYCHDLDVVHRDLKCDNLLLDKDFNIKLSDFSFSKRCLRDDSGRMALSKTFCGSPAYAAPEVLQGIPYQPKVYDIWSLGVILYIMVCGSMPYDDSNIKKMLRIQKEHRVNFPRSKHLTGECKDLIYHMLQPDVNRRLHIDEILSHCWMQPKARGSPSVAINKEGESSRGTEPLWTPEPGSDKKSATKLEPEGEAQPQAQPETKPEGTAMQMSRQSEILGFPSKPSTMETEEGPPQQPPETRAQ

O=C(Nc1c[nH]nc1C(=O)NC1CCNCC1)c1cc(F)cc(F)c1 — remaining binding (binding; competition with immobilised ligand; 1 µM): 100%
COc1cc(-c2cn(C3CCc4ccccc4N(CC(F)(F)F)C3=O)nn2)ccc1-n1ccc(C)n1 (stereo not shown) — remaining binding (cell-free assay; competition with immobilised ligand; 1 µM): 83%
F[C@@H]1CCN(c2nccc(-c3cnn4ncccc34)n2)C1 — remaining binding (binding; 1 µM): 100%
Cc1noc([C@H]2C[C@@H](c3ccc(C(F)(F)F)cc3)CN(C(=O)N3CCS(=O)(=O)C3)C2)n1 — remaining binding (cell-free assay; competition with immobilised ligand; 1 µM): 100%
COc1ncc2cc3ccccc3nc2c1C#N — remaining binding (cell-free assay; competition with immobilised ligand; 5 µM): 97%
NS(=O)(=O)c1cc(NC(=O)C2(c3ccccc3Cl)CC2)ccc1Oc1cccc(Cl)c1 — remaining binding (cell-free assay; competition with immobilised ligand; 1 µM): 100%
CC(C)(C)c1ccc(-c2nc(CBr)nn2-c2cccc(O)c2)cc1 — remaining binding (cell-free assay; competition with immobilised ligand; 10 µM): 81%
N[C@@H]1CCN(c2nccc(-c3cnn4ncccc34)n2)C1 — remaining binding (binding; 1 µM): 97%
O=C(NCCCN1CCOCC1)c1ccc(Nc2ncc(Cl)c(-c3ccc(Cl)s3)n2)cc1 — remaining binding (binding; competition with immobilised ligand; 1 µM): 62%
C[C@@H]1CN(c2ccc3ncc(-c4ccc5[nH]nc(C6CC6)c5c4)n3n2)C[C@H](C)O1 — remaining binding (binding; competition with immobilised ligand; 50 nM): 78%
CSc1cccnc1N1CCN(Cc2nc3ccccc3[nH]2)CC1 — remaining binding (cell-free assay; competition with immobilised ligand; 1 µM): 100%
CN(C)c1ncc(F)c(-c2cnn3ncccc23)n1 — remaining binding (binding; 1 µM): 100%
FC(F)(F)Oc1cccc(-c2cnc3ccc(-c4ccncc4)nn23)c1 — remaining binding (binding; competition with immobilised ligand; 5 µM): 83%
CN(C)c1nccc(-c2cnn3ncccc23)n1 — remaining binding (binding; 1 µM): 100%
N#Cc1ccccc1CSc1nnc2c(n1)[nH]c1ccccc12 — remaining binding (binding; competition with immobilised ligand; 10 µM): 100%
O=C(NS(=O)(=O)c1ccc(NCC2CCOCC2)c([N+](=O)[O-])c1)c1ccc(N2CCN(Cc3ccc(C(F)(F)F)cc3-c3ccc(Cl)cc3)CC2)cc1Oc1cnc2[nH]ccc2c1 — remaining binding (cell-free assay; competition with immobilised ligand; 1 µM): 100%
CNC(=O)[C@@H]1CC[C@@H](n2c(-c3ccc4cnccc4c3)nc3ccc(C(=O)NCc4cccc(C(N)=O)c4)cc32)C1 — remaining binding (binding; competition with immobilised ligand; 1 µM): 93%
COc1ccc2c(c1)O[C@H](c1ccc(OC)c(OC)c1)C[C@@H]2NC(=O)C1(c2ccc3c(c2)OC(F)(F)O3)CC1 — remaining binding (cell-free assay; competition with immobilised ligand; 1 µM): 100%
CN(C)c1nccc(-c2cnc3ncccn23)n1 — remaining binding (binding; 1 µM): 100%
O=C(NCCCN1CCOCC1)c1ccc(Nc2nccc(-c3cc4ccccc4s3)n2)cc1 — remaining binding (binding; competition with immobilised ligand; 1 µM): 93%
C[C@H]1CCN(c2nccc(-c3cnn4ncccc34)n2)C1 — remaining binding (binding; 1 µM): 98%
CNC(=O)Nc1ccc2c(c1)CC[C@@]21OC(=O)N(CC(=O)N(Cc2ccc(F)cc2)[C@@H](C)C(F)(F)F)C1=O — remaining binding (cell-free assay; competition with immobilised ligand; 1 µM): 84%
CN(CCCC(F)(F)F)c1nccc(-c2cnn3ncccc23)n1 — remaining binding (binding; 1 µM): 92%
O=C(c1ccc(Nc2ncc(Cl)c(-c3ccc(Cl)s3)n2)cc1)N1CCC(N2CCCC2)CC1 — remaining binding (binding; competition with immobilised ligand; 1 µM): 49%
CC(C)CC(=O)N1CCc2nc(-c3ccc(Br)cc3)nc(N(C)Cc3ccccc3)c2C1 — remaining binding (cell-free assay; competition with immobilised ligand; 0.1 µM): 99%
